# From ChEMBL document CHEMBL1146004, “Effect of substitution on novel tricyclic HIV-1 integrase inhibitors” (Bioorg Med Chem Lett, 2006)
# How the values were obtained:
# MT4 = assay: Cytotoxicity against human MT4 cells; assay type: functional
# [1] = target: Human immunodeficiency virus type 1 integrase (Human immunodeficiency virus 1, UniProt Q7ZJM1); assay: Inhibition of HIV1 integrase strand transfer activity
# [2] = test system: Human immunodeficiency virus 1; assay: Antiviral activity against HIV1 3B in MT4 cell line; assay type: functional, organism-based; conditions: Human immunodeficiency virus 1, 3B
# Method in brief: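 MT-4 cells infected with HIV-1 IIIB at moi 0.01 for 3 h, then ~1.5 × 10⁴ cells/well added to 5-fold serial drug dilutions (9 concentrations, triplicate) in culture medium; 37 °C for 5 days. Viability read by CellTiter-Glo chemiluminescence after 10 min lysis at room temperature; EC50 derived.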
# physchem [3] = conditions: buffer, pH 7.3
# physchem [4] = conditions: buffer, pH 2.2
# Sequence of Human immunodeficiency virus type 1 integrase (Q7ZJM1 whole entry): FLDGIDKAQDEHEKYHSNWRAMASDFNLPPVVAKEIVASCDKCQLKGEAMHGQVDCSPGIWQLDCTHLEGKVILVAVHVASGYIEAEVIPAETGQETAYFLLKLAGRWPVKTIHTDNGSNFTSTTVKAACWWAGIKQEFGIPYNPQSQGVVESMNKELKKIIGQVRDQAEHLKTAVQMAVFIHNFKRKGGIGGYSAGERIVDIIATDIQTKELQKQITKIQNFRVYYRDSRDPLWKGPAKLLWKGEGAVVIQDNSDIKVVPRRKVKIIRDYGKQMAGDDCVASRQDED
IC50 [1] [µM],EC50 [2] [µM],solubility (physchem [3]) [µM],solubility (physchem [4]) [µM],SMILES,CC50 (MT4) [µM]
0.06,–,–,–,COc1c2c(c(O)c3ncccc13)C(=O)N(Cc1ccc(F)cc1)C2,5.1
0.255,–,< 2.3,7,CN(C)S(=O)(=O)Oc1c2c(c(O)c3ncccc13)C(=O)N(Cc1ccc(F)cc1)C2,1.4
0.088,0.077,3,193,COc1c2c(c(O)c3ncccc13)C(=O)N(Cc1ccc(F)cc1)C2C (configuration not stated),1.6
0.815,0.008,2,11,CC1c2c(c(O)c3ncccc3c2OS(=O)(=O)N(C)C)C(=O)N1Cc1ccc(F)cc1 (configuration not stated),0.755
0.357,0.443,2.1,11,CN(C)S(=O)(=O)Oc1c2c(c(O)c3ncccc13)C(=O)N(Cc1ccc(F)cc1)C21CC1,14.2

# The remaining lines, values behind:
SMILES,IC50 [1] [µM],EC50 [2] [µM],solubility (physchem [3]) [µM],solubility (physchem [4]) [µM],CC50 (MT4) [µM]
COC(=O)CCSC1c2c(c(O)c3ncccc3c2OC)C(=O)N1Cc1ccc(F)cc1 (configuration not stated),0.31,0.43,–,–,2.8
O=C1c2c(c(O)c3ncccc3c2O)C(=O)N1Cc1ccc(F)cc1,0.08,7.5,< 1.4,< 1.4,19
COc1c2c(c(O)c3ncccc13)C(=O)N(Cc1ccc(F)cc1)C2O (configuration not stated),0.036,0.256,–,–,9.74
COc1c2c(c(O)c3ncccc13)C(=O)N(Cc1ccc(F)cc1)C21CC1,0.007,0.124,26,49,3.3
COc1c2c(c(O)c3ncccc13)C(=O)N(Cc1ccc(F)cc1)C2SCCC(=O)O (configuration not stated),0.295,3.4,–,–,24
C=C1c2c(c(O)c3ncccc3c2OC)C(=O)N1Cc1ccc(F)cc1,0.15,0.375,–,–,6.1
C=C1c2c(c(O)c3ncccc3c2OS(=O)(=O)N(C)C)C(=O)N1Cc1ccc(F)cc1,0.42,0.052,< 1,< 1,1.65
COc1c2c(c(O)c3ncccc13)C(=O)N(Cc1ccc(F)cc1)C2(C)C,0.21,1.11,–,–,0.427
COc1c2c(c(O)c3ncccc13)C(=O)N(Cc1ccc(F)cc1)C2OC (configuration not stated),0.064,0.415,–,–,11.4
COc1c2c(c(O)c3ncccc13)C(=O)N(Cc1ccc(F)cc1)C2SCCC(=O)N1CCNCC1 (configuration not stated),0.059,0.685,–,–,5.25
